Results published in ChEMBL document CHEMBL4190388, “Discovery and Optimization of Indolyl-Containing 4-Hydroxy-2-Pyridone Type II DNA Topoisomerase Inhibitors Active against Multidrug Resistant Gram-negative Bacteria” (J Med Chem, 2018).
In brackets after ≈: the same amount, converted by molar mass.

Legend:
[1] = tested on: Escherichia coli; experiment: Antibacterial activity against fluoroquinolone resistant Escherichia coli SKM18 by CLSI M100-S17 protocol based method; format: functional
[2] = tested on: Escherichia coli; experiment: Antibacterial activity against wild type Escherichia coli ATCC 25922 by CLSI M100-S17 protocol based method; format: functional
[3] = tested on: Escherichia coli; experiment: Antibacterial activity against quinolone resistance Escherichia coli isolate ELZ4251 harboring gyrA/parC mutant by CLSI M100-S17 protocol based method; format: functional
[4] = tested on: Acinetobacter baumannii; experiment: Antibacterial activity against wild type Acinetobacter baumannii ATCC BAA-747 by CLSI M100-S17 protocol based method; format: functional
[5] = tested on: Acinetobacter baumannii; experiment: Antibacterial activity against fluoroquinolone resistant Acinetobacter baumannii isolate MMX2240 by CLSI M100-S17 protocol based method; format: functional
[6] = tested on: Klebsiella pneumoniae; experiment: Antibacterial activity against wild type Klebsiella pneumoniae ATCC 35657 by CLSI M100-S17 protocol based method; format: functional
[7] = tested on: Escherichia coli; experiment: Antibacterial activity against wild type Escherichia coli ATCC 25922 in presence of HSA by CLSI M100-S17 protocol based method; format: functional
[8] = tested on: Escherichia coli; experiment: Antibacterial activity against quinolone resistant Escherichia coli by broth microdilution method; format: functional
In short: (§1)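 MICs were determined by CLSI broth methods, except that organisms were grown in brain–heart–infusion medium. The panel comprised wild-type and resistant E. coli and A. baumannii strains, including 12 strains whose details are given by reference.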

[9] = tested on: Escherichia coli; experiment: Antibacterial activity against wild type Escherichia coli by broth microdilution method; format: functional; in short: as §1
[10] = tested on: Escherichia coli; experiment: Antibacterial activity against beta-lactam resistant Escherichia coli by broth microdilution method; format: functional; in short: as §1
[11] = tested on: Escherichia coli; experiment: Antibacterial activity against aminoglycoside resistant Escherichia coli by broth microdilution method; format: functional; in short: as §1
[12] = tested on: Escherichia coli; experiment: Antibacterial activity against multidrug resistant Escherichia coli by broth microdilution method; format: functional; in short: as §1
[13] = tested on: Acinetobacter baumannii; experiment: Antibacterial activity against wild type Acinetobacter baumannii by broth microdilution method; format: functional; in short: as §1
[14] = tested on: Acinetobacter baumannii; experiment: Antibacterial activity against aminoglycoside resistant Acinetobacter baumannii by broth microdilution method; format: functional; in short: as §1
[15] = tested on: Acinetobacter baumannii; experiment: Antibacterial activity against quinolone resistant Acinetobacter baumannii by broth microdilution method; format: functional; in short: as §1
[16] = tested on: Acinetobacter baumannii; experiment: Antibacterial activity against beta-lactam resistant Acinetobacter baumannii by broth microdilution method; format: functional; in short: as §1
[17] = tested on: Acinetobacter baumannii; experiment: Antibacterial activity against carbapenem resistant Acinetobacter baumannii by broth microdilution method; format: functional; in short: as §1
[18] = tested on: Acinetobacter baumannii; experiment: Antibacterial activity against multidrug resistant Acinetobacter baumannii by broth microdilution method; format: functional; in short: as §1
[19] = tested on: Escherichia coli; experiment: Selectivity ratio of MIC for wild type Escherichia coli ATCC 25922 in presence of HSA to MIC for wild type Escherichia coli ATCC 25922; format: functional
[20] = Inhibition of Escherichia coli DNA topoisomerase 4 assessed as reduction in decatenation activity using kinetoplast concatenated DNA as substrate after 30 mins by picogreen dye based fluorescence assay

Work on `CCNCc1cc2cc3c(cc2n1C)OCCc1c-3[nH]c(=O)c(C(=O)O)c1O` yielded an MIC [1] of 0.78 µg/mL (≈ 2.03 µM), an MIC [2] of 0.78 µg/mL (≈ 2.03 µM) and an MIC [3] of 12.5 µg/mL (≈ 32.6 µM). It also gave an MIC [4] of 12.5 µg/mL (≈ 32.6 µM), an MIC [5] of 12.5 µg/mL (≈ 32.6 µM) and an MIC [6] of 0.78 µg/mL (≈ 2.03 µM). The MIC [7] was 1.6 µg/mL.
Compound `COCCNCc1cc2cc3c(cc2n1C)CCCc1c-3[nH]c(=O)c(C(=O)O)c1O` has an MIC [1] of 0.5 µg/mL (≈ 1.22 µM), an MIC [2] of 0.78 µg/mL (≈ 1.9 µM) and an MIC [3] of 1.6 µg/mL (≈ 3.89 µM). It also gave an MIC [4] of 1.6 µg/mL (≈ 3.89 µM), an MIC [5] of 1 µg/mL (≈ 2.43 µM) and an MIC [6] of 0.78 µg/mL (≈ 1.9 µM). For the same compound, the MIC [7] was 3.1 µg/mL.
For `C[C@H]1COc2c(N3CCN(C)CC3)c(F)cc3c(=O)c(C(=O)O)cn1c23.C[C@H]1COc2c(N3CCN(C)CC3)c(F)cc3c(=O)c(C(=O)O)cn1c23.O` [LEVOFLOXACIN], the MIC [8] was 0.015 to 32 µg/mL, the MIC50 ([8]; Escherichia coli) was 0.06 µg/mL and the MIC90 ([8]; Escherichia coli) was 32 µg/mL. It also gave an MIC50 [9] of 0.06 µg/mL, an MIC90 [9] of 32 µg/mL and an MIC [10] of 0.015 to 32 µg/mL. It also gave an MIC50 ([10]; Escherichia coli) of 0.06 µg/mL, an MIC90 ([10]; Escherichia coli) of 32 µg/mL and an MIC [11] of 0.015 to 32 µg/mL. The MIC50 ([11]; Escherichia coli) was 0.06 µg/mL, the MIC90 ([11]; Escherichia coli) was 32 µg/mL and the MIC [12] was 0.015 to 32 µg/mL. For the same compound, the MIC50 ([12]; Escherichia coli) was 0.06 µg/mL, the MIC90 ([12]; Escherichia coli) was 32 µg/mL and the MIC50 [13] was 2 µg/mL. For the same compound, the MIC90 [13] was 16 µg/mL, the MIC [14] was 0.06 to 64 µg/mL and the MIC50 ([14]; Acinetobacter baumannii) was 2 µg/mL. The MIC90 ([14]; Acinetobacter baumannii) was 16 µg/mL, the MIC [15] was 0.06 to 64 µg/mL and the MIC50 ([15]; Acinetobacter baumannii) was 2 µg/mL. For the same compound, the MIC90 ([15]; Acinetobacter baumannii) was 16 µg/mL, the MIC [16] was 0.06 to 64 µg/mL and the MIC50 ([16]; Acinetobacter baumannii) was 2 µg/mL. For the same compound, the MIC90 ([16]; Acinetobacter baumannii) was 16 µg/mL, the MIC [17] was 0.06 to 64 µg/mL and the MIC50 ([17]; Acinetobacter baumannii) was 2 µg/mL. The MIC90 ([17]; Acinetobacter baumannii) was 16 µg/mL, the MIC [18] was 0.06 to 64 µg/mL and the MIC50 ([18]; Acinetobacter baumannii) was 2 µg/mL. For the same compound, the MIC90 ([18]; Acinetobacter baumannii) was 16 µg/mL.
Compound `COCCNCc1cc2cc3c(cc2n1C)OCCc1c-3[nH]c(=O)c(C(=O)O)c1O` has an MIC [1] of 0.5 µg/mL (≈ 1.21 µM), an MIC [2] of 2 µg/mL (≈ 4.84 µM) and an MIC [4] of 7.8 µg/mL (≈ 18.9 µM). For the same compound, the MIC [5] was 7.8 µg/mL (≈ 18.9 µM), the MIC [6] was 2 µg/mL (≈ 4.84 µM) and the MIC [7] was 15.6 µg/mL.
With `CCc1c(-c2ccc3c(c2)cc(CNC(C)C)n3C)[nH]c(=O)c(C(=O)O)c1O` the MIC [1] was 1.6 µg/mL (≈ 4.17 µM), the MIC [2] was 0.39 µg/mL (≈ 1.02 µM) and the MIC [3] was 3.1 µg/mL (≈ 8.08 µM). For the same compound, the MIC [4] was 0.78 µg/mL (≈ 2.03 µM), the MIC [5] was 3.1 µg/mL (≈ 8.08 µM) and the MIC [6] was 0.39 µg/mL (≈ 1.02 µM). For the same compound, the MIC [7] was 1.6 µg/mL.
Work on `CCc1c(-c2ccc3c(c2)c(C)c(C)n3C)[nH]c(=O)c(C(=O)O)c1O` yielded an MIC [2] of over 12.5 µg/mL.
`CCc1c(-c2ccc3c(c2)cc(CN2CCCC2)n3C)[nH]c(=O)c(C(=O)O)c1O` showed an MIC [1] of 6.3 µg/mL (≈ 15.9 µM), an MIC [2] of 0.78 µg/mL (≈ 1.97 µM) and an MIC [3] of 6.3 µg/mL (≈ 15.9 µM). It also gave an MIC [4] of 0.78 µg/mL (≈ 1.97 µM), an MIC [5] of 12.5 µg/mL (≈ 31.6 µM) and an MIC [6] of 0.78 µg/mL (≈ 1.97 µM).
With `Cn1c(CN2CCCC2)cc2cc3c(cc21)SCCc1c-3[nH]c(=O)c(C(=O)O)c1O` the MIC [1] was 2 µg/mL (≈ 4.7 µM), the MIC [2] was 2 µg/mL (≈ 4.7 µM) and the MIC [4] was 2 µg/mL (≈ 4.7 µM). For the same compound, the MIC [5] was 3.9 µg/mL (≈ 9.17 µM), the MIC [6] was 2 µg/mL (≈ 4.7 µM) and the MIC [7] was 31.3 µg/mL.
`CCc1c(-c2ccc3c(c2)cc(C)n3C)[nH]c(=O)c(C(=O)O)c1O` gave an MIC [1] of over 62.5 µg/mL, an MIC [2] of 1.6 µg/mL (≈ 4.9 µM) and an MIC [3] of 62.5 µg/mL (≈ 192 µM). For the same compound, the MIC [7] was over 62.5 µg/mL and the Ratio [19] was over 40.
For `CCNCc1cc2c3c(ccc2n1C)-c1[nH]c(=O)c(C(=O)O)c(O)c1CCC3`, the MIC [1] was 6.3 µg/mL (≈ 16.5 µM), the MIC [2] was 12.5 µg/mL (≈ 32.8 µM) and the IC50 [20] was 19 µM.
In the case of `CCc1c(-c2ccc(N(C)C)cc2)[nH]c(=O)c(C(=O)O)c1O`, the MIC [1] is reported as 15.6 µg/mL (≈ 51.6 µM), the MIC [2] is reported as 0.78 µg/mL (≈ 2.58 µM) and the MIC [3] is reported as 15.6 µg/mL (≈ 51.6 µM). It also gave an MIC [4] of 1.6 µg/mL (≈ 5.29 µM), an MIC [5] of 6.3 µg/mL (≈ 20.8 µM) and an MIC [6] of 3.1 µg/mL (≈ 10.3 µM). It also gave an MIC [7] of over 62.5 µg/mL.
`CCc1c(-c2ccc3c(c2)cc(CN(C)C)n3C)[nH]c(=O)c(C(=O)O)c1O` gave an MIC [1] of 6.3 µg/mL (≈ 17.1 µM), an MIC [2] of 0.39 µg/mL (≈ 1.06 µM) and an MIC [3] of 6.3 µg/mL (≈ 17.1 µM). It also gave an MIC [4] of 0.78 µg/mL (≈ 2.11 µM), an MIC [5] of 3.1 µg/mL (≈ 8.39 µM) and an MIC [6] of 0.78 µg/mL (≈ 2.11 µM). The MIC [7] was 3.1 µg/mL and the Ratio [19] was 2 - 4.
`CN(C)Cc1cc2cc(-c3[nH]c(=O)c(C(=O)O)c(O)c3C3CC3)ccc2n1C` showed an MIC [1] of 31.3 µg/mL (≈ 82.1 µM), an MIC [2] of 62.5 µg/mL (≈ 164 µM) and an MIC [4] of over 62.5 µg/mL. The MIC [5] was 15.6 µg/mL (≈ 40.9 µM), the MIC [6] was 31.3 µg/mL (≈ 82.1 µM) and the MIC [7] was over 62.5 µg/mL.
For `CNCc1cc2cc3c(cc2n1C)NCCc1c-3[nH]c(=O)c(C(=O)O)c1O`, the MIC [1] was 3.9 µg/mL (≈ 10.6 µM), the MIC [2] was 31.3 µg/mL (≈ 85 µM) and the MIC [3] was over 62.5 µg/mL. For the same compound, the MIC [4] was over 25 µg/mL, the MIC [5] was over 25 µg/mL and the MIC [6] was 6.3 µg/mL (≈ 17.1 µM).
With `CC(C)NCc1cc2cc3c(cc2n1C)COCc1c-3[nH]c(=O)c(C(=O)O)c1O` the MIC [1] was 0.78 µg/mL (≈ 1.96 µM), the MIC [2] was 12.5 µg/mL (≈ 31.5 µM) and the MIC [4] was over 50 µg/mL. For the same compound, the MIC [5] was over 50 µg/mL and the MIC [6] was 3.1 µg/mL (≈ 7.8 µM).
With `CC(C)NCc1cc2cc3c(cc2n1C)OCCc1c-3[nH]c(=O)c(C(=O)O)c1O` the MIC [1] was 0.49 µg/mL (≈ 1.23 µM), the MIC [2] was 0.49 µg/mL (≈ 1.23 µM) and the MIC [3] was 1 µg/mL (≈ 2.52 µM). It also gave an MIC [4] of 3.9 µg/mL (≈ 9.81 µM), an MIC [5] of 6.3 µg/mL (≈ 15.9 µM) and an MIC [6] of 1.6 µg/mL (≈ 4.03 µM). The MIC [7] was 2 µg/mL and the Ratio [19] was 2 - 4.
For `CN(C)Cc1cc2cc3c(cc2n1C)COCc1c-3[nH]c(=O)c(C(=O)O)c1O`, the MIC [1] was 0.78 µg/mL (≈ 2.03 µM), the MIC [2] was 6.3 µg/mL (≈ 16.4 µM) and the MIC [4] was 25 µg/mL (≈ 65.2 µM). The MIC [5] was 25 µg/mL (≈ 65.2 µM) and the MIC [6] was 3.1 µg/mL (≈ 8.09 µM).
For `CC(C)NCc1cc2cc3c(cc2n1C)NCCc1c-3[nH]c(=O)c(C(=O)O)c1O`, the MIC [1] was 3.9 µg/mL (≈ 9.84 µM), the MIC [2] was 7.8 µg/mL (≈ 19.7 µM) and the MIC [3] was 62.5 µg/mL (≈ 158 µM). The MIC [4] was over 25 µg/mL, the MIC [5] was over 25 µg/mL and the MIC [6] was 6.3 µg/mL (≈ 15.9 µM).
